Test system: MDA-MB-468
Assay: Cytotoxicity against human MDA-MB-468 cells […] after 5 days by MTT assay
Type: functional, cell-based
Conditions: MDA-MB-468, 120 h
Method in brief: (§1)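 Cells are grown in RPMI with 2 mM L-glutamine and 10% FBS and seeded at 400–1000 per well. They get doubling dilutions of drug, each dose in triplicate, for five days at 37 °C, 5% CO2, humidified. MTT at 3 mg/ml is added for 3 h, and formazan is dissolved in DMSO and read at 540 nm minus 620 nm. % growth inhibition is taken against control wells and IC50 calculated.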

Question: Which IC50 does the source give for `CC(=O)[C@H]1CC[C@H]2[C@@H]3CC=C4C[C@@H](OC(=O)CCCc5ccc(N(CCCl)CCCl)c([N+](=O)[O-])c5)CC[C@]4(C)[C@H]3CC[C@]12C` here?
Answer: 19.3 µM

Question: With `C[C@]12CC[C@H](OC(=O)CCCc3ccc(N(CCCl)CCCl)cc3)CC1=CC[C@@H]1[C@@H]2CC[C@]2(C)C(=O)CC[C@@H]12` as the compound, how does the IC50 read?
Answer: 5.48 µM

Test system: MCF7
Assay: Cytotoxicity against human MCF7 cells expressing estrogen and progesterone receptor after 5 days by MTT assay
Type: functional, cell-based
Conditions: MCF7, 120 h
Method in brief: as §1

Question: Which IC50 does the source give for `CC(=O)[C@H]1CC[C@H]2[C@@H]3CC=C4C[C@@H](OC(=O)CCCc5ccc(N(CCCl)CCCl)c([N+](=O)[O-])c5)CC[C@]4(C)[C@H]3CC[C@]12C` here?
Answer: 68.3 µM

Question: Which IC50 does the source give for `C[C@]12CC[C@H](OC(=O)CCCc3ccc(N(CCCl)CCCl)cc3)CC1=CC[C@@H]1[C@@H]2CC[C@]2(C)C(=O)CC[C@@H]12` here?
Answer: 72.5 µM

Test system: not listed separately
Assay: Cytotoxicity against human OVCA3 cells after 5 days by MTT assay
Type: functional, cell-based
Conditions: OVCA3, 120 h
Method in brief: as §1

Question: With `CC(=O)[C@H]1CC[C@H]2[C@@H]3CC=C4C[C@@H](OC(=O)CCCc5ccc(N(CCCl)CCCl)c([N+](=O)[O-])c5)CC[C@]4(C)[C@H]3CC[C@]12C` as the compound, how does the IC50 read?
Answer: > 100 µM

Question: For `C[C@]12CC[C@H](OC(=O)CCCc3ccc(N(CCCl)CCCl)cc3)CC1=CC[C@@H]1[C@@H]2CC[C@]2(C)C(=O)CC[C@@H]12`, which IC50 is on record?
Answer: 82.5 µM

Test system: MDA-MB-468
Assay: Cytotoxicity against human MDA-MB-468 cells transfected with NAD(P)H: quinone oxidoreductase NQO1 after 5 days by MTT assay
Type: functional, cell-based
Conditions: MDA-MB-468, 120 h
Method in brief: as §1

Question: With `CC(=O)[C@H]1CC[C@H]2[C@@H]3CC=C4C[C@@H](OC(=O)CCCc5ccc(N(CCCl)CCCl)c([N+](=O)[O-])c5)CC[C@]4(C)[C@H]3CC[C@]12C` as the compound, how does the IC50 read?
Answer: 32.6 µM

Question: For `C[C@]12CC[C@H](OC(=O)CCCc3ccc(N(CCCl)CCCl)cc3)CC1=CC[C@@H]1[C@@H]2CC[C@]2(C)C(=O)CC[C@@H]12`, which IC50 is on record?
Answer: 11.8 µM

Test system: not listed separately
Assay: Alkylating activity in 0.2 M acetate buffer of pH 5.6 at 0.1 to 1 mM after 4 hrs by spectrophotometry relative to chlorambucil
Type: physicochemical
Conditions: pH 5.6, 4 h, 1000 µM
Method in brief: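 Each compound at 0.1–1.0 mM in 50% (v/v) acetone/ethanol is added to 0.2 M acetate buffer pH 5.6 with 5% (w/v) p-nitrobenzyl pyridine in acetone and incubated 4 h at 37 °C. Colour is then developed with 25% (v/v) 3-amino-1-propanol in tert-butanol and absorbance read at 560 nm.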

Question: For `CC(=O)[C@H]1CC[C@H]2[C@@H]3CC=C4C[C@@H](OC(=O)CCCc5ccc(N(CCCl)CCCl)c([N+](=O)[O-])c5)CC[C@]4(C)[C@H]3CC[C@]12C`, which Activity is on record?
Answer: 4%

Question: For `C[C@]12CC[C@H](OC(=O)CCCc3ccc(N(CCCl)CCCl)cc3)CC1=CC[C@@H]1[C@@H]2CC[C@]2(C)C(=O)CC[C@@H]12`, which Activity is on record?
Answer: 70%

Test system: not listed separately
Assay: Chemical stability assessed as rate of hydrolysis after 24 hrs by HPLC analysis in presence of pig liver esterase
Type: physicochemical
Conditions: read-out: Activity
Method in brief: (§2)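 Porcine liver esterase is preincubated about 15 min at 37 °C in phosphate buffer pH 7.4, then ester is added. Aliquots are taken at set times, quenched with an equal volume of acetonitrile, vortexed and spun 10 min at 11,600 g. Samples are run on RP-HPLC (C18, 2% acetic acid/acetonitrile pH 5.2, 1.2 ml/min, 254 nm). The zero reaction is ester in buffer alone for 15 min.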

Question: Which metabolised at 24 h does the source give for `CC(=O)[C@H]1CC[C@H]2[C@@H]3CC=C4C[C@@H](OC(=O)CCCc5ccc(N(CCCl)CCCl)c([N+](=O)[O-])c5)CC[C@]4(C)[C@H]3CC[C@]12C` here?
Answer: 83%

Question: For `C[C@]12CC[C@H](OC(=O)CCCc3ccc(N(CCCl)CCCl)cc3)CC1=CC[C@@H]1[C@@H]2CC[C@]2(C)C(=O)CC[C@@H]12`, which metabolised at 24 h is on record?
Answer: 83%

Test system: MDA-MB-468
Assay: Ratio of IC50 for […] human MDA-MB-468 cells transfected with NAD(P)H: quinone oxidoreductase NQO1 to IC50 for human MDA-MB-468 cells […]
Type: functional
Conditions: not given

Question: Which “Ratio IC50” value does the source give for `CC(=O)[C@H]1CC[C@H]2[C@@H]3CC=C4C[C@@H](OC(=O)CCCc5ccc(N(CCCl)CCCl)c([N+](=O)[O-])c5)CC[C@]4(C)[C@H]3CC[C@]12C` here?
Answer: 2

Question: Which “Ratio IC50” value does the source give for `C[C@]12CC[C@H](OC(=O)CCCc3ccc(N(CCCl)CCCl)cc3)CC1=CC[C@@H]1[C@@H]2CC[C@]2(C)C(=O)CC[C@@H]12` here?
Answer: 1.5

Test system: Daoy
Assay: Cytotoxicity against human DaOY cells after 5 days by MTT assay
Type: functional, cell-based
Conditions: 120 h
Method in brief: as §1

Question: With `CC(=O)[C@H]1CC[C@H]2[C@@H]3CC=C4C[C@@H](OC(=O)CCCc5ccc(N(CCCl)CCCl)c([N+](=O)[O-])c5)CC[C@]4(C)[C@H]3CC[C@]12C` as the compound, how does the IC50 read?
Answer: > 100 µM

Question: Which IC50 does the source give for `C[C@]12CC[C@H](OC(=O)CCCc3ccc(N(CCCl)CCCl)cc3)CC1=CC[C@@H]1[C@@H]2CC[C@]2(C)C(=O)CC[C@@H]12` here?
Answer: 19.6 µM

Test system: NCI-H460
Assay: Cytotoxicity against human H460 cells after 5 days by MTT assay
Type: functional, cell-based
Conditions: NCI-H460, 120 h
Method in brief: as §1

Question: Which IC50 does the source give for `CC(=O)[C@H]1CC[C@H]2[C@@H]3CC=C4C[C@@H](OC(=O)CCCc5ccc(N(CCCl)CCCl)c([N+](=O)[O-])c5)CC[C@]4(C)[C@H]3CC[C@]12C` here?
Answer: > 100 µM

Question: With `C[C@]12CC[C@H](OC(=O)CCCc3ccc(N(CCCl)CCCl)cc3)CC1=CC[C@@H]1[C@@H]2CC[C@]2(C)C(=O)CC[C@@H]12` as the compound, how does the IC50 read?
Answer: 11.8 µM

Test system: WiDr
Assay: Cytotoxicity against human WiDr cells after 5 days by MTT assay
Type: functional, cell-based
Conditions: 120 h
Method in brief: as §1

Question: With `CC(=O)[C@H]1CC[C@H]2[C@@H]3CC=C4C[C@@H](OC(=O)CCCc5ccc(N(CCCl)CCCl)c([N+](=O)[O-])c5)CC[C@]4(C)[C@H]3CC[C@]12C` as the compound, how does the IC50 read?
Answer: > 100 µM

Question: Which IC50 does the source give for `C[C@]12CC[C@H](OC(=O)CCCc3ccc(N(CCCl)CCCl)cc3)CC1=CC[C@@H]1[C@@H]2CC[C@]2(C)C(=O)CC[C@@H]12` here?
Answer: > 100 µM

Test system: not listed separately
Assay: Chemical stability assessed as rate of hydrolysis after 2 hrs by HPLC analysis in presence of pig liver esterase
Type: physicochemical
Conditions: read-out: Activity
Method in brief: as §2

Question: Which metabolised at 2 h does the source give for `CC(=O)[C@H]1CC[C@H]2[C@@H]3CC=C4C[C@@H](OC(=O)CCCc5ccc(N(CCCl)CCCl)c([N+](=O)[O-])c5)CC[C@]4(C)[C@H]3CC[C@]12C` here?
Answer: 24%

Question: Which metabolised at 2 h does the source give for `C[C@]12CC[C@H](OC(=O)CCCc3ccc(N(CCCl)CCCl)cc3)CC1=CC[C@@H]1[C@@H]2CC[C@]2(C)C(=O)CC[C@@H]12` here?
Answer: 24%

Test system: A-375
Assay: Cytotoxicity against human A375 cells after 5 days by MTT assay
Type: functional, cell-based
Conditions: A-375, 120 h
Method in brief: as §1

Question: Which IC50 does the source give for `CC(=O)[C@H]1CC[C@H]2[C@@H]3CC=C4C[C@@H](OC(=O)CCCc5ccc(N(CCCl)CCCl)c([N+](=O)[O-])c5)CC[C@]4(C)[C@H]3CC[C@]12C` here?
Answer: > 100 µM

Question: Which IC50 does the source give for `C[C@]12CC[C@H](OC(=O)CCCc3ccc(N(CCCl)CCCl)cc3)CC1=CC[C@@H]1[C@@H]2CC[C@]2(C)C(=O)CC[C@@H]12` here?
Answer: 61.4 µM

Test system: not listed separately
Assay: Chemical stability in phosphate buffer saline at pH 7.4 assessed as compound degradation by HPLC analysis
Type: physicochemical
Conditions: read-out: Activity
Method in brief: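 Esters are stored in phosphate buffered saline at 37 °C. Stability is followed over forty-five days by RP-HPLC (C18, acetic acid/acetonitrile pH 5.2, 1.2 ml/min, UV 254 nm), supported by infrared spectroscopy.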

Question: For `CC(=O)[C@H]1CC[C@H]2[C@@H]3CC=C4C[C@@H](OC(=O)CCCc5ccc(N(CCCl)CCCl)c([N+](=O)[O-])c5)CC[C@]4(C)[C@H]3CC[C@]12C`, which degraded is on record?
Answer: 48%

Test system: not listed separately
Assay: Partition coefficient, log P after 1 hr by UV spectroscopy
Type: physicochemical
Conditions: octanol/water
Method in brief: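 Compound is shaken in n-octanol/water for 1 h at 20 °C, then spun 10 min at 3600 g and the phases separated. Original and shaken solutions are diluted to 0.8 mg% and compared by UV spectroscopy at 200–400 nm. Log P is calculated by the Leo method.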

Question: With `CC(=O)[C@H]1CC[C@H]2[C@@H]3CC=C4C[C@@H](OC(=O)CCCc5ccc(N(CCCl)CCCl)c([N+](=O)[O-])c5)CC[C@]4(C)[C@H]3CC[C@]12C` as the compound, how does the logP at 1 h read?
Answer: > 8

Question: Which logP at 1 h does the source give for `C[C@]12CC[C@H](OC(=O)CCCc3ccc(N(CCCl)CCCl)cc3)CC1=CC[C@@H]1[C@@H]2CC[C@]2(C)C(=O)CC[C@@H]12` here?
Answer: > 8

Test system: not listed separately
Assay: Metabolic stability in human plasma assessed as rate of hydrolysis after 24 hrs
Type: ADME, cell-free
Conditions: read-out: Activity
Method in brief: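 Ester stock is made in absolute ethanol and added to freshly prepared human plasma with PBS, then incubated at 37 °C. Samples are mixed with an equal volume of mobile phase, spun 20 min at 11,600 g, and the supernatant is diluted in mobile phase for RP-HPLC.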

Question: Which metabolised at 24 h does the source give for `CC(=O)[C@H]1CC[C@H]2[C@@H]3CC=C4C[C@@H](OC(=O)CCCc5ccc(N(CCCl)CCCl)c([N+](=O)[O-])c5)CC[C@]4(C)[C@H]3CC[C@]12C` here?
Answer: 37%

Question: With `C[C@]12CC[C@H](OC(=O)CCCc3ccc(N(CCCl)CCCl)cc3)CC1=CC[C@@H]1[C@@H]2CC[C@]2(C)C(=O)CC[C@@H]12` as the compound, how does the metabolised at 24 h read?
Answer: 51%

Reference: ChEMBL document CHEMBL1152483, “To determine the cytotoxicity of chlorambucil and one of its nitro-derivatives, conjugated to prasterone and pregnenolone, towards eight human cancer cell-lines” (Eur J Med Chem, 2009)
